From ChEMBL document CHEMBL1123240 (J Med Chem, 1986)

Key:
Rattus norvegicus [1] = organism: Rattus norvegicus; assay: Compound was tested for inhibition of hippocampal excitatory neurotransmission in schaffer collateral -CA1 pyramidal cells; assay type: functional
How it was run: (§1)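 Transverse hippocampal slices, 450 μm, from 30–90-day-old male Holtzman rats. Held at 30 °C, submerged in stirred medium (10 mM glucose, 124 mM NaCl, 3.3 mM KCl, 2.4 mM MgSO4, 2.5 mM CaCl2, 1.2 mM KH2PO4, 26 mM NaHCO3; 95:5 O2/CO2, pH 7.4). Evoked synaptic field potentials recorded extracellularly; CA1 electrodes in stratum radiatum. Drug started at threshold and doubled every 4 min. IC50 from fraction of uninhibited response versus log concentration.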

Rattus norvegicus [2] = organism: Rattus norvegicus; assay: Compound was tested for inhibition of Medial perforant path(MPP) neurotransmission in hippocampus; assay type: functional
Rattus norvegicus [3] = organism: Rattus norvegicus; assay: Compound was evaluated for its ability to displace [3H]APB from rat brain synaptic plasma membrane preparations
Rattus norvegicus [4] = organism: Rattus norvegicus; assay: Hill coefficient value of compound was evaluated for [3H]-APB binding to rat brain synaptic plasma
How it was run: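 Rat forebrain synaptic plasma membranes (Holtzman rats, 30–90 days; sucrose gradient, 1.0–1.3 M interface; 3–5 mg protein/mL stock). Membranes ≤200 μg/mL preincubated 5 min at 33 °C, then 1 h at 33 °C. Final: 50 mM HEPES pH 7.4, 10 mM CaCl2, 100 nM DL-[3H]APB, displacer up to 1 mM. Separation by centrifugation, scintillation counting. Nonspecific binding with 1 mM unlabeled ligand. Triplicates on ≥3 membrane preparations.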

[5] = Ratio of IC50 of Medial perforant path(MPP) to IC50 of Lateral perforant path(LPP); assay type: functional
How it was run: (§2)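 Ratio of IC50 values. For line 8, LPP IC50 from slice recording over [3H]APB binding IC50. Each IC50 is a weighted mean of IC50s calculated for each experimental point, or for steep agonist-like curves is read directly from the log concentration–response curve.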

Rattus norvegicus [6] = organism: Rattus norvegicus; assay: Compound was tested for inhibition of Lateral perforant path(LPP) neurotransmission in hippocampus; assay type: functional; how it was run: as §1
[7] = Ratio of IC50 of Lateral perforant path(LPP) to IC50 of [3H]- binding; assay type: tissue-based; how it was run: as §2
Rattus norvegicus [8] = organism: Rattus norvegicus; assay: Compound was tested for inhibition of Medial perforant path(MPP) neurotransmission in hippocampus.; assay type: functional
Rattus norvegicus [9] = organism: Rattus norvegicus; assay: Compound was tested for inhibition of hippocampal excitatory neurotransmission in schaffer collateral -CA1 pyramidal cells.; assay type: functional; how it was run: as §1

Compound | IC50 (Rattus norvegicus [1]) [µM] | IC50 (Rattus norvegicus [2]) [µM] | IC50 (Rattus norvegicus [3]) [µM] | nH (Rattus norvegicus [4]) | Ratio [5] | IC50 (Rattus norvegicus [6]) [µM] | Ratio [7] | IC50 (Rattus norvegicus [8]) [µM] | IC50 (Rattus norvegicus [9]) [µM]
N[C@@]1(C(=O)O)CC[C@H](P(=O)(O)O)C1 | 3800 | 2400 | 4.7 | 1 | 2.5 | 960 |  |  | 
N[C@@]1(C(=O)O)CCC[C@H](P(=O)(O)O)C1 | 8100 | 7300 | 840 |  | 2.4 | 3100 | 3.7 |  | 
N[C@@]1(C(=O)O)CC[C@@H](P(=O)(O)O)C1 | > 10000 | 1850 | 80 | 1 |  | 130 |  |  | 
N[C@@H](CCP(=O)(O)O)C(=O)O |  |  | 1.5 | 0.8 | 18 | 2.5 |  | 45 | 2500
N[C@@]1(C(=O)O)CCC[C@@H](P(=O)(O)O)C1 | 9600 | 10000 | 750 |  | 1.7 | 5800 | 7.7 |  | 
